Laboratory results from paper PMC6875695 (Journal of controlled release : official journal of the …, 2019).

Tests used:
HIV-1NL4–3-eGFP = assay: EC50 assay in CEM-CD4+ T-cells, HIV-1 RT activity; format: cell-based; conditions: Human immunodeficiency virus 1, T-cell, 240 h
HIV-1ADA = assay: EC50 assay in MDM, HIV-1 RT activity; format: cell-based; conditions: Human immunodeficiency virus 1, 240 h
Summary of the method: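 Human monocytes differentiated to macrophages with MCSF (1000 U/mL) for 7 days, then seeded at 0.15 × 10^6 cells/well and kept at 37 °C, 5% CO2. Cells were pretreated 2 h with test compound (0.1–1000 nM) and challenged with HIV-1ADA at MOI 0.1 for 4 h. After a PBS wash they were re-fed drug-containing medium at the same concentrations. Supernatant RT activity was read 10 days post-challenge.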

HIV-1 = conditions: no reference given; cited from earlier work

For `Cc1cc(/C=C/C#N)cc(C)c1Nc1ccnc(Nc2ccc(C#N)cc2)n1` [RPV, rilpivirine], the EC50 (HIV-1NL4–3-eGFP) is listed as 0.8 nM, the EC50 (HIV-1ADA) is listed as 1.9 nM and the “protein-adjusted 90% inhibitory concentration (PA-IC90)” value (HIV-1) is listed as 12 ng/mL.
